From ChEMBL document CHEMBL3232952, “Bisphosphonate prodrugs: synthesis and biological evaluation in HuH7 hepatocarcinoma cells” (Eur J Med Chem, 2014)
Calls of active or inactive are those of the source. No cut-off for these calls is given here.

Assays:
[1] = (§1) Cytotoxicity against human HuH7 cells after 144 hrs by MTT assay; assay type: functional, cell-based; conditions: Huh-7, 144 h
How it was run: (§2)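 MTT assay. HuH7 cells were seeded at 5x10⁴/well and grown 24 h in complete medium, then switched to 2% FCS medium containing compound (10⁻⁶–10⁻³ M) for 144 h. Cells were washed with PBS, given MTT (2 mg/mL) for 4 h at 37 °C, and formazan was dissolved in DMSO. OD was read at 570 nm. Mean ± SD of three independent experiments.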

[2] = Cytotoxicity against human HuH7 cells at 250 uM after 144 hrs by MTT assay; assay type: functional; conditions: Huh-7, 144 h; how it was run: as §2
[3] = Antimigratory activity against human HuH7 cells at 100 uM after 24 hrs relative to control; assay type: functional; conditions: Huh-7, 24 h
How it was run: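 Migration chambers with the insert undersides coated overnight at 4 °C with fibronectin (100 µg/mL). 2.5 × 10⁵ HuH7 cells were placed in the upper chamber with 100 µM compound, with HGF (20 ng/mL) in the lower chamber. After 24 h, non-migrated cells were scraped off, and cells on the lower face were fixed, stained and counted. Results are % of control set at 100%; triplicate.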

[4] = (§3) Antiinvasive activity against human HuH7 cells at 100 uM after 24 hrs by matrigel assay relative to control; assay type: functional, Huh-7
How it was run: (§4)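 Boyden chambers with 8 µm-pore filters coated with Matrigel. 2.5 × 10⁵ HuH7 cells were seeded in the upper well with 100 µM compound. HGF (20 ng/mL) in the lower chamber served as chemoattractant. After 24 h, non-invaded cells were wiped off, and filters were methanol-fixed and haematoxylin-stained. Cells on the lower surface were counted in 10 fields, expressed as % of control; mean ± SD of three independent experiments.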

Huh-7 [5] = experiment: Cytotoxicity against human HuH7 cells at 1 mM after 144 hrs by MTT assay in presence of IBMX; assay type: functional, cell-based
How it was run: (§5)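 MTT viability assay with the cells pretreated with IBMX (1 mM) before compound addition; the pretreatment time is given as 30 min in Methods and 1 h in the legend. Then 144 h exposure in 2% FCS medium, MTT (2 mg/mL) for 4 h at 37 °C, DMSO solubilisation and OD read at 570 nm. Mean ± SD of three independent experiments.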

Huh-7 [6] = experiment: as §1; assay type: functional, cell-based; how it was run: as §2
[7] = Cytotoxicity against human HuH7 cells at 10 uM to 1 mM after 144 hrs by MTT assay; assay type: functional, Huh-7; how it was run: as §2
Huh-7 [8] = experiment: Induction of apoptosis in human HuH7 cells after 144 hrs by Annexin V/propidium iodide staining-based FACS analysis; assay type: functional, cell-based
How it was run: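 HuH7 cells were exposed to compound for 144 h, then treated and untreated cells were stained with Annexin V and PI. Flow cytometry scored early apoptosis as Ann V⁺/PI⁻ and late apoptosis as Ann V⁺/PI⁺.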

Huh-7 [9] = experiment: Cytotoxicity against human HuH7 cells at 400 uM after 144 hrs by MTT assay in presence of IBMX; assay type: functional, cell-based
How it was run: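 HuH7 cells pretreated with IBMX (1 mM) before bisphosphonate was added. Cells were seeded at 5x10⁴ cells/well and held 24 h in complete medium, then exposed 144 h to compound in 2% FCS medium. Read-out by MTT (2 mg/mL, 4 h, 37 °C), DMSO solubilisation, OD 570 nm. Mean ± SD of three independent experiments.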

[10] = Cell cycle arrest in human HuH7 cells assessed as accumulation at G1 phase after 144 hrs by […]propidium iodide staining-based FACS analysis; assay type: functional; conditions: Huh-7
Serum [11] = experiment: Stability in human serum assessed as [31P] NMR chemical shift after 1 day by [31P]NMR spectroscopy; assay type: ADME, cell-free; conditions: 24 h
[12] = Stability of the compound in cell culture medium assessed as [31P] NMR chemical shift after 5 days by [31P]NMR spectroscopy; assay type: physicochemical; conditions: 120 h
[13] = Stability of the compound in D2O assessed as [31P] NMR chemical shift after 3 days by [31P]NMR spectroscopy; assay type: physicochemical; conditions: 72 h
Serum [14] = experiment: Stability in human serum assessed as [31P] NMR chemical shift after 3 days by [31P]NMR spectroscopy; assay type: ADME, cell-free; conditions: 72 h
Serum [15] = experiment: Stability in human serum assessed as [31P] NMR chemical shift after 5 days by [31P]NMR spectroscopy; assay type: ADME, cell-free; conditions: 120 h
[16] = Stability of the compound in cell culture medium assessed as [31P] NMR chemical shift after 1 day by [31P]NMR spectroscopy; assay type: physicochemical; conditions: 24 h
[17] = Stability of the compound in D2O assessed as [31P] NMR chemical shift after 1 day by [31P]NMR spectroscopy; assay type: physicochemical; conditions: 24 h
Huh-7 [18] = experiment: Cytotoxicity against human HuH7 cells at 125 uM after 144 hrs by MTT assay in presence of IBMX; assay type: functional, cell-based; how it was run: as §5
[19] = Stability of the compound in D2O assessed as [31P] NMR chemical shift after 5 days by [31P]NMR spectroscopy; assay type: physicochemical; conditions: 120 h
[20] = Drug metabolism in human HuH7 cell extract assessed as phosphorylated metabolite formation by measuring [31P] NMR chemical shift at 0.5 mM after 5 days by [31P]NMR spectroscopy; assay type: ADME, cell-based; conditions: huh-7, 120 h, 500 µM
[21] = Stability of the compound in cell culture medium assessed as [31P] NMR chemical shift after 3 days by [31P]NMR spectroscopy; assay type: physicochemical; conditions: 72 h
Huh-7 [22] = experiment: as §3; assay type: functional; how it was run: as §4
[23] = Stability in human HuH7 cell extract assessed as compound remaining by measuring [31P] NMR chemical shift at 0.5 mM after 5 days by [31P]NMR spectroscopy; assay type: ADME, cell-based; conditions: huh-7, 120 h, 500 µM
[24] = Cytotoxicity against human HuH7 cells at 1 mM after 144 hrs by MTT assay; assay type: cell-based; conditions: huh-7, 144 h, 1000 µM
How it was run: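 HuH7 cells plated at 5x10⁴ cells/well in complete medium for 24 h, then switched to 2% FCS medium with bisphosphonate (10^-6 to 10^-3 M range) for 144 h. PBS wash, then MTT (2 mg/mL) 4 h at 37 °C, formazan dissolved in DMSO, OD read at 570 nm. Mean ± SD of three independent experiments.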

## O.O=P(O)(O)C(O)(Cn1ccnc1)P(=O)(O)O [ZOLEDRONIC ACID]
[1]
  IC50: 60 µM
[2]
  inhibition at 250 µM: 80%
[3]
  inhibition at 100 µM: 72%
[4]
  Activity: 54%

## O=P(O)(Oc1ccccc1)C(O)(c1ccccc1)P(=O)(O)Oc1ccccc1 (stereo not given)
Huh-7 [5]
  Activity: inactive
[1]
  IC50: 555 µM
Huh-7 [6]
  inhibition: Dose-dependent effect

## COP(=O)(O)C(O)(c1ccc(Br)cc1)P(=O)(O)OC (stereo not given)
[7]
  inhibition (INH): 15%

## O=P(O)(O)C(O)(c1ccc(Br)cc1)P(=O)(O)Oc1ccccc1 (stereo not given)
[1]
  IC50: 100 µM
Huh-7 [6]
  inhibition: Dose-dependent effect
[2]
  inhibition at 250 µM: 80%

## O=P(O)(O)C(O)(c1ccc(Br)cc1)P(=O)(O)O
Huh-7 [8]
  Activity: Active
[1]
  IC50: 440 µM
Huh-7 [6]
  inhibition: Dose-dependent effect
[3]
  inhibition at 100 µM: 95%
Huh-7 [9]
  Activity: Active
[4]
  Activity: 40%
[10]
  Activity: 58%

## O=P(O)(Oc1ccccc1)C(O)(c1ccc(Br)cc1)P(=O)(O)Oc1ccccc1 (stereo not given)
Serum [11]
  Stability: 12.85 ppm
[12]
  Stability: 12.83 ppm
Huh-7 [8]
  Activity: Active
[13]
  Stability: 12.78 ppm
[1]
  IC50: 125 µM
Huh-7 [6]
  inhibition: Dose-dependent effect
Serum [14]
  Stability: 12.65 ppm
[2]
  inhibition at 250 µM: 80%
[3]
  inhibition at 100 µM: 68%
Serum [15]
  Stability: 12.8 ppm
[16]
  Stability: 12.85 ppm
[17]
  Stability: 12.8 ppm
Huh-7 [18]
  Activity: inactive
[19]
  Stability: 12.8 ppm
[20]
  Drug metabolism: metabolite_detected
[21]
  Stability: 12.83 ppm
Huh-7 [22]
  Activity: inactive
[23]
  Stability: 12.09 ppm
[10]
  Activity: 58%

## CC(C)Cn1c(=O)n(C)c(=O)c2[nH]cnc21 [ISOBUTYLMETHYLXANTHINE]
[24]
  Activity: Non-toxic

## O=P(O)(O)C(O)(c1ccccc1)P(=O)(O)O
Huh-7 [5]
  Activity: Active
[7]
  inhibition (INH): 15%
